# Screens (PubChem)
# This is a sample that favours compounds with a hit; in the whole collection about 2% have one here.
# PLCb3 inh = PLC-beta3 (human) inhibition, primary screen; Q01970; Purified PLC-beta3, fluorogenic substrate, fluorescence; inhibition, % at 12.2 µM; 370,000 compounds, 0.18% hits; AID 720704; in the data active = inhibition above about 11%
# VIM-2 inhibitor = inhibitors of Pseudomonas aeruginosa VIM-2 metallo-beta-lactamase; purified VIM-2, nitrocefin hydrolysis, epi-absorbance fluorescence; inhibition, % at 5.6 µM; 290,000 compounds, 0.89% hits;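 active = inhibition above the mean of all tested compounds plus 3 SD, cutoff set per screening run, cut at about 7.5% in these data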;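 note: red hydrolysis product quenches plate fluorescence so inhibitors raise well fluorescence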
# IMP-1 inh = blocks Pseudomonas aeruginosa IMP-1 metallo-beta-lactamase; 290,000 compounds, 0.45% hits; AID 1556; purified IMP-1, nitrocefin hydrolysis, epi-absorbance fluorescence; inhibition, % at 5.6 µM;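 active = inhibition above the mean plus 3 SD of all compounds in the same screening run, cut at about 4.5% in these data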
#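 System: purified IMP-1; amount: IMP-1 0.2 nM before substrate addition; compound: single dose, 5.6 µM; times: 25 °C, 15 min preincubation, 25 min reaction; signal: Epi-absorbance via hydrolysed-nitrocefin quenching of white-plate fluorescence, 480/530 nm, EDTA stop; benchmarks: DMSO with and without IMP-1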
# PLC-gamma1 inh = PLC-gamma1 (human) inhibition, primary screen; inhibition, % at 12.2 µM; purified PLC-gamma1, fluorogenic substrate, fluorescence; 370,000 compounds, 0.84% hits; P19174; in the data active = inhibition above about 9.5%
# Target sequence (P19174 whole entry, looked up): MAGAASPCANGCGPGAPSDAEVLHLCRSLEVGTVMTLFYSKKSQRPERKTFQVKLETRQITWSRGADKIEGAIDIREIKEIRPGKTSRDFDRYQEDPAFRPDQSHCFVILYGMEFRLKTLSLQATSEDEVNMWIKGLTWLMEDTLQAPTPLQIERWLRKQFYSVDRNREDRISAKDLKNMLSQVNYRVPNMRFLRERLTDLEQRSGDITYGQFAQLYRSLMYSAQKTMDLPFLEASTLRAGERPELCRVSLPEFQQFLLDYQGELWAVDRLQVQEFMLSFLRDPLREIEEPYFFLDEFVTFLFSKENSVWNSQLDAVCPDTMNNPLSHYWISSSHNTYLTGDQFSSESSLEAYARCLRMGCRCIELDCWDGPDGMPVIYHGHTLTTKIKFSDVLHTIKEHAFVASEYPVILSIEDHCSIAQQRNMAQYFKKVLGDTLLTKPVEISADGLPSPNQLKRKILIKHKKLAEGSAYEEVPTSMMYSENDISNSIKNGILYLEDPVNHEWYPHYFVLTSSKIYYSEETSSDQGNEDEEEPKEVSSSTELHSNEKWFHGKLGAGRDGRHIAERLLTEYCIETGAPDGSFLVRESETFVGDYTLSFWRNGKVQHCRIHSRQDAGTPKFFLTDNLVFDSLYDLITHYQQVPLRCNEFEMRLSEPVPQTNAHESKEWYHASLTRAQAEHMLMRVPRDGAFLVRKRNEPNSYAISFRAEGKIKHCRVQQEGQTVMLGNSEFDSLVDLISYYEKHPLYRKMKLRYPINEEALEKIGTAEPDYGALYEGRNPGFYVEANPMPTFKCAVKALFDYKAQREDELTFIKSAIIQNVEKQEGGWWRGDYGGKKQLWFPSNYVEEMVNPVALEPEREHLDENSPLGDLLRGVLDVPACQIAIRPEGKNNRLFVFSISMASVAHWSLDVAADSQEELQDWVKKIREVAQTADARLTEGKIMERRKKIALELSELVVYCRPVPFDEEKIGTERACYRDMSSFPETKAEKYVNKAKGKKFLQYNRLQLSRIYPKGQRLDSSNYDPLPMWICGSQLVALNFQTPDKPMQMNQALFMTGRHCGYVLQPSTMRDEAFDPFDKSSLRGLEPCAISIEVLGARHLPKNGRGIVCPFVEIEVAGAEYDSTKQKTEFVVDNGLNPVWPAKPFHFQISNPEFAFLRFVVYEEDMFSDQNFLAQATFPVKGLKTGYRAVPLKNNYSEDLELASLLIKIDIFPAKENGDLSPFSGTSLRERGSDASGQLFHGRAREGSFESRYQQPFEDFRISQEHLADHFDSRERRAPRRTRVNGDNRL
# PvdQ inh = P. aeruginosa PvdQ acylase inhibition. inhibition, % at 10 µM. purified PvdQ acylase, fluorescence plate reader. 340,000 compounds, 0.063% hits; in the data active = inhibition above about 30%, passing the limit was not always enough
# Hits are given with their value; - = inactive; . = not tested or not shown.
SMILES,PLCb3 inh,VIM-2 inhibitor,IMP-1 inh,PLC-gamma1 inh,PvdQ inh
N#Cc1cc(Cl)c(N2CCOCC2)cc1C#N,-,-,-,-,-
CC1=C[C@]2(C[N+](Cc3ccccc3)=C(N)N2)n2c(=O)n(-c3ccccc3)c(=O)n2C1,-,.,.,-,.
COc1cc(O)c(C(CC(=O)N2CC(C)OC(C)C2)c2ccc3c(c2)OCO3)c(OC)c1 (centres undefined),-,.,.,-,.
O=C(c1ccc(F)cc1)c1cccc(C(=O)c2ccc(F)cc2)n1,11,.,.,-,-
Cc1ccc(N=Cc2c(C)[nH]n(-c3nc4ccccc4[nH]3)c2=O)cc1,-,-,5.0,-,-
COc1ccc(/C=N/Nc2nnc(C)n2N)cc1OC,-,-,-,-,-
O=C(c1ccc(Cl)c(Cl)c1)N1CCC(=O)N(C(COCc2ccc(Cl)cc2)Cc2ccccc2)CC1 (centres undefined),-,-,-,12,-
CCSc1nnc2c3cc(CC)ccc3n(C)c2n1,.,8.2,-,.,-
Cc1ccc(-c2c(NCCc3ccccc3)c(=O)c2=O)cc1,-,-,5.3,-,-
CCOC(=O)c1c(C2COc3ccccc3O2)csc1N (centres undefined),-,-,-,-,-
C(=C\c1nnc(-c2cccs2)o1)/c1ccccc1,-,-,-,-,38
COc1ccccc1N1CCN(C(=O)c2ccc3c(c2)CCN3S(=O)(=O)c2ccccc2)CC1,-,-,-,11.5,-
O=C(O)CCS(=O)(=O)c1cccc2cccnc12,-,-,-,-,-
Cc1ccc(S(=O)(=O)N2CCN(C(=O)c3cccn3C)CC2)cc1,-,.,.,-,.
Cc1cc(C(=O)CN2C(=O)c3ccccc3S2(=O)=O)c(C)n1CC1CCCO1 (centres undefined),-,-,9.4,-,-
CCN(CC)C(=O)CC[C@@H]1CC[C@]2(CCCN(C(=O)c3cccnc3)C2)O1,-,.,.,-,.
CCC[C@H]1[C@@H](N(C)CC2CCCCC2)CC[C@@]23CCCN2C(=O)CCC[C@@H]13,-,.,.,-,.
Cc1cc(C)n2c(=S)[nH]nc2n1,-,10.7,-,-,-
Cc1ccccc1CN1CCCCC(NC(=O)Nc2ccccc2)C1=O (centres undefined),-,.,.,-,.
CC(C)CN=Cc1c(O)c([N+](=O)[O-])cc2oc3c(c12)CCCC3,-,-,10.5,-,-
Cc1ccc(S(=O)(=O)N/N=C/c2ccccc2F)cc1[N+](=O)[O-],-,-,5.9,-,-
Cc1cc(NC(=O)C2CCCC2)n(-c2nc3ccccc3[nH]2)n1,-,-,-,10.8,-
CC(C)(C)OC(=O)N/N=C/c1cccn1-c1ccc([N+](=O)[O-])cc1,-,-,-,-,-
Cn1cc(C(=O)C(F)(F)F)c2ccccc21,-,-,5.8,-,-
COc1cc(COCC(O)CN2CCN(CCN3C(=O)c4cccc5cccc(c45)C3=O)CC2)cc(OC)c1OC (centres undefined),-,-,-,-,-
SMILES,PLCb3 inh,VIM-2 inhibitor,IMP-1 inh,PLC-gamma1 inh,PvdQ inh
CCNC(=O)COc1ccc2ccccc2c1,-,-,-,-,35.3
O=C(CC(C(=O)O)C1CCCO1)Nc1cccc(C(F)(F)F)c1 (centres undefined),-,-,-,-,-
CCCc1c(CC)c(=N)c2ccccc2n1C,.,-,8.8,.,-
Nc1c(-c2ccccc2)c(CSc2nc3ccccc3[nH]2)nn1-c1ccc(Cl)cc1,-,-,-,12,-
Cc1ccc(-c2nc3ccccc3n3c(C)nnc23)cc1,.,-,-,.,.
CN(C)C=Nc1nc2c(Br)ccc(Br)c2cc1C(=O)NCC(C)(C)C,-,.,.,-,.
C[C@H](O)[C@@H]1C(=O)N2CCc3c([nH]c4c(-c5ccccc5)cccc34)[C@@H]2C[C@@H]1N(C)C(=O)/C=C/c1ccccc1,-,.,.,-,.
CCCn1c(SCC(=O)Nc2nnc(C)s2)nnc1C1CC1,-,7.8,-,-,-
O=c1c2cc(Cl)ccc2oc2nc3n(c(=O)c12)CCCS3,-,9.7,-,-,-
CCN(C[C@H]1[C@@H](c2ccc(C3=CCCC3)cc2)[C@H](CO)N1Cc1ccccn1)S(=O)(=O)c1ccccc1[N+](=O)[O-],-,.,.,-,.
Cn1ccnc1SCC(=O)c1cc2ccccc2o1,-,-,4.6,-,-
C=CS(=O)(=O)N(Cc1nnn(Cc2ccccc2)c1Br)[C@@H](CC(C)C)C(=O)OC,-,.,.,-,.
Cc1ccc(N(CC(=O)NCc2ccco2)C(=O)CCC(=O)Nc2ccccn2)cc1C,-,-,-,-,-
COc1ccc2c(c1)oc(=O)c1cc(OC)ccc12,-,-,-,-,-
N=C1/C(=C/c2coc3ccccc3c2=O)C(=O)N=C2SC(c3ccco3)=NN12,.,-,6.8,.,.
c1ccc(-c2c[nH]c3cccc(-c4cc5ccccc5o4)c23)cc1,-,.,.,-,.
O=C(Nc1ccccc1)C1CCN(C(=O)c2ccc([N+](=O)[O-])cc2)CC1,-,-,-,-,-
Cc1cccn2c(=O)c3cc(C(=O)NCC4CCCO4)c(=N)n(C4CCCC4)c3nc12 (centres undefined),-,11,-,-,-
COC(=O)[C@]12C[C@H](CC(=O)NCCC(C)C)C(=O)N(CCc3ccc(OC)c(OC)c3)C1=C[C@H](C(C)C)O[C@@H]2C1CC1,-,.,.,-,.
Cc1cccc(-n2c(-c3csc(C)c3)n[nH]c2=S)c1,-,7.7,-,-,-
CC(=O)c1ccc2c(c1)C1C=CCC1C(C(=O)O)N2 (centres undefined),-,-,-,12.2,-
O=C(NCCc1c[nH]c2ccccc12)OCc1cn(-c2cccc(C(F)(F)F)c2)nn1,-,.,.,-,.
Cc1cc(C)c2c(CN3CCN(Cc4ccccc4)CC3)cc(=O)oc2c1C,-,9.8,-,-,-
CN1[C@@H](Cc2ccccc2)COc2cccc(N3CCCC3)c2S1(=O)=O,-,.,.,-,.
Cc1ncc([N+](=O)[O-])n1CCOC(=O)c1ccc(Cl)cc1Cl,-,9.7,-,-,-
SMILES,PLCb3 inh,VIM-2 inhibitor,IMP-1 inh,PLC-gamma1 inh,PvdQ inh
O=S(=O)(c1ccccc1)N1CCN(c2cccc(Cl)c2)CC1,-,-,-,-,-
CC(=O)Nc1sc2c(c1-c1nc3ccccc3s1)CCN(C(C)C)CC2,-,.,.,-,.
O=c1cc(CN2CCN(Cc3ccccc3)CC2)c2cc3c(cc2o1)CCC3,-,7.7,-,-,-
COc1ccc(CCn2c(=N)c(C(=O)NCCN3CCOCC3)cc3c(=O)n4ccccc4nc32)cc1OC,-,8.2,-,-,-
COC(=O)c1cc(C(c2ccccc2O)C2CCCO2)n2cccc(C(C)(C)C)c12 (centres undefined),-,.,.,-,.
CCCCNC(=O)C1CCCN1C(=O)Nc1cccc(C)c1 (centres undefined),-,.,.,-,.
O=C(CN(CCc1ccccc1)Cc1ccccc1)Oc1ccccc1P(=O)(O)O,-,11,-,-,-
CN1CC=C(c2ccccc2)N(c2ccc(Cl)cc2)C1=O,-,.,.,-,.
Cc1ccc(NCC(=O)c2ccc(C)cc2)cc1,-,-,36,-,-
Cc1ccc2nc3c(cc(C(=O)NCCc4ccccc4)c(=N)n3CCCN3CCOCC3)c(=O)n2c1,-,9.6,-,-,-
